The record followed here is ChEMBL document CHEMBL4007470, “Discovery of a 2'-fluoro-2'-C-methyl C-nucleotide HCV polymerase inhibitor and a phosphoramidate prodrug with favorable properties” (Bioorg Med Chem Lett, 2017).

Data set [1] has as its system Liver. In words: Hepatic extraction in human liver S9 fractions at 2 uM by LC-MS/MS analysis. It is filed as ADME. The conditions noted are these: s9, 2 µM, 2 µM. A digest of the protocol:
(§1)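 Compound at 2 μM incubated with S9 fractions at 37 °C for 90 min with NADPH and UDPGA. Quenched with aqueous acetonitrile/methanol containing internal standard and analysed by LC-MS/MS. Half-life from an exponential fit assuming first-order kinetics. Hepatic extraction predicted from half-life using the well-stirred model.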

For data set [2], the system named is Hepatitis C virus. In words: Antiviral activity against HCV genotype 4a infected in human HuH7 cells by luciferase reporter gene assay. The data set is classed as functional, cell-based, Hepacivirus hominis. For orientation: In a reporter assay the amount or activity of a reporter protein is the signal.
The species named for data set [3] is Rattus norvegicus. In words: Toxicity in rat assessed as vacuolization in brain treated for 28 days by histopathology. The note with it: in vivo, 672 h.
The subject of data set [4] is Rattus norvegicus. In words: Toxicity in rat at 1000 mg/kg/day for 28 days. It is filed as organism-based. The conditions noted are these: in vivo, 672 h.
Data set [5] can be described thus: Hepatic extraction in hamster liver S9 fractions at 2 uM by LC-MS/MS analysis. The data set is classed as ADME. The conditions noted are these: cricetinae, s9, 2 µM; 2 µM. In outline:
as §1

Data set [6] can be described thus: Permeability of the compound from apical to basolateral side in human Caco2 cells at 10 uM. The conditions noted are these: caco-2, 10 µM, 10 µM. The data set is classed as ADME, cell-based, Caco-2. In outline:
(§2)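 Caco-2 permeability at 10 μM compound, measured in apical-to-basolateral and basolateral-to-apical directions.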
For orientation: Passage across Caco-2 layers is used to estimate intestinal permeability.

In data set [7] the test system is Plasma. Briefly: Half life in human plasma at 2 uM by LC-MS/MS analysis. It is filed as ADME, cell-free. The note with it: 2 µM. In outline: (§3)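 Compound at 2 μM incubated in plasma at 37 °C for up to 4 h. Aliquots quenched with 9 volumes of acetonitrile containing internal standard, then centrifuged. Supernatant analysed by LC-MS/MS.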
The test system of data set [8] is Hepatitis C virus. In words: Antiviral activity against HCV genotype 1b infected in human HuH7 cells by luciferase reporter gene assay. It is filed as functional, cell-based, Hepacivirus hominis. A digest of the protocol:
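Luciferase-reporter genotype 1b subgenomic replicon in Huh-7 cells; EC50 is concentration giving 50% inhibition. Values are averages of at least three repeats.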

The test system of data set [9] is Rhesus monkey. In words: Toxicity in monkey at 30 mg/kg/day for 28 days. It is filed as organism-based, Macaca mulatta. The note with it: in vivo, 672 h.
The nature of data set [10]: Permeability of the compound from basolateral to apical side in human Caco2 cells at 10 uM. It is filed as ADME, cell-based, Caco-2. The conditions noted are these: caco-2, 10 µM, 10 µM. In outline:
as §2

The nature of data set [11]: Half life in hamster plasma at 2 uM by LC-MS/MS analysis. The data set is classed as ADME, cell-free. The note with it: cricetinae, 2 µM. A digest of the protocol: as §3
Data set [12] in a line: Half life in hamster intestinal S9 fractions at 2 uM by LC-MS/MS analysis. It is filed as ADME, Intestine. The note with it: cricetinae, s9, 2 µM; 2 µM.
For data set [13], the system named is Hepatitis C virus. In words: Antiviral activity against HCV genotype 1a infected in human HuH7 cells by luciferase reporter gene assay. The data set is classed as functional, cell-based, Hepacivirus hominis, subtype 1a.
Data set [14] is described as follows: Prodrug activation in human HuH7 cells infected with HCV genotype 1b assessed as ((2R,3R,4R,5S)-5-(4-aminopyrrolo[1,2-f][1,2,4]triazin-7-yl)-3,4-dihydroxy-4-methyltetrahydrofuran-2-yl)methyl tetrahydrogen triphosphate formation per million cells at 10 uM after 2 hrs by LC-MS/MS analysis. The data set is classed as cell-based. The note with it: huh-7, 2 h. In outline:
(§4)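 Huh-7 replicon cells grown in DMEM with 10% heat-inactivated FBS, penicillin-streptomycin and G418, plated to confluency (0.88×10^6 cells/well). Prodrug at 10 μM given as continuous incubation, sampled at 2, 6 and 24 h. Cells washed with ice-cold saline and extracted into 70% methanol overnight. Triphosphate quantified by LC-MS/MS (LLOQ 0.137 pmol/million cells). Duplicate wells, single experiment.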

Data set [15] has as its system Huh-7. Briefly: Cytotoxicity against human HuH7 cells. It is filed as cell-based.
Data set [16] is described as follows: Prodrug activation in human HuH7 cells infected with HCV genotype 1b assessed as((2R,3R,4R,5S)-5-(4-aminopyrrolo[1,2-f][1,2,4]triazin-7-yl)-3,4-dihydroxy-4-methyltetrahydrofuran-2-yl)methyl tetrahydrogen triphosphate formation per million cells at 10 uM after 6 hrs by LC-MS/MS analysis. The data set is classed as cell-based. The conditions noted are these: huh-7, 6 h. In outline:
as §4

Data set [17] can be described thus: Prodrug activation in human HuH7 cells infected with HCV genotype 1b assessed as ((2R,3R,4R,5S)-5-(4-aminopyrrolo[1,2-f][1,2,4]triazin-7-yl)-3,4-dihydroxy-4-methyltetrahydrofuran-2-yl)methyl tetrahydrogen triphosphate formation per million cells at 10 uM after 24 hrs by LC-MS/MS analysis. The note with it: huh-7, 24 h. The data set is classed as cell-based. In outline:
as §4

A short description of data set [18]: Inhibition of human DNA polymerase-alpha.
A short description of data set [19]: Activity at human mitochondrial RNA polymerase assessed as incorporation rate relative to ATP. It is filed as ADME.
A short description of data set [20]: Inhibition of HCV genotype 1b wild-type NS5B RNA dependent RNA polymerase. Set-up: species or system Hepatitis C virus subtype 1b.
Data set [21] has as its target DNA polymerase beta (Homo sapiens, UniProt P06746). In words: Inhibition of human DNA polymerase-beta.
Data set [22] concerns RNA-directed RNA polymerase (Hepacivirus hominis), O39930 [UNDEFINED MUTATION]. In words: Inhibition of HCV genotype 1b wild-type NS5B RNA dependent RNA polymerase S282T mutant relative to control. The note with it: Hepatitis C virus subtype 1b.
Data set [23] is described as follows: Inhibition of human RNA polymerase-2.
Data set [24] is described as follows: Inhibition of human DNA polymerase-gamma.
The mark [25] stands for this setting: Hepatitis C virus, genotype 1b, Huh-7.

As for `CC(C)OC(=O)C1(NP(=O)(OC[C@H]2O[C@@H](c3cnc4c(N)ncnn34)[C@](C)(F)[C@@H]2O)Oc2ccccc2)CCC1` (stereo in doubt; 53), the ERH turned out to be 76% in data set [1] and 90% in [5]. The EC50 (usually the midpoint of the concentration-response curve) in data set [2] stood at 0.44 µM; in [8] it was 3 µM; in data set [13], 0.8 µM. Moreover, the Activity entry in data set [3] is recorded as “Dose-dependent effect”; in [4], “Non-Toxic”; in data set [9] it was “Non-Toxic”. Moreover, the values for the permeability in data set [6] and in data set [10] were 17 nm/s and 93 nm/s, respectively. Further, the t1/2 in data set [7] was determined as 9.1 h; in [11], 3.63 h; in data set [12], 1.65 h.
Take `CCOC(=O)[C@H](C)N[P@@](=O)(O)OC[C@H]1O[C@@](C#N)(c2ccc3c(N)ncnn23)[C@](C)(O)[C@@H]1O`: the Drug metabolism in [14] worked out at 26 pmol; in [16], 117 pmol; in data set [17] it was 83 pmol. Moreover, the Activity entry in [15] was “Non-Toxic”. Besides, it took 1.45 µM to reach a half-maximal effect in [8] (setting [25]) (EC50).
On to `C[C@@]1(F)[C@H](O)[C@@H](COP(=O)(O)OP(=O)(O)OP(=O)(O)O)O[C@H]1c1cnc2c(N)ncnn12`, for which the IC50 (in general, the concentration at which inhibition is half-maximal) in data set [18] is more than 200 µM; in data set [20], 0.15 µM; in data set [21], more than 200 µM; in data set [23], more than 200 µM; in data set [24], more than 200 µM. Also, the Activity in data set [19] is recorded as 0.04%. Further, the EC50 in data set [8] (setting [25]) was more than 89 µM. Moreover, the fold change (FC) in data set [22] was found to be 5.9.
